The target of data set [1] is T1, Caspase-3/Caspase-7 (Homo sapiens) (UniProt P42574+P55210). The data set is described as follows: Activation of Caspase 3/7 in human U937 cells assessed as cleavage of Ac-DEVD-AFC at 1 uM after 16 hrs by fluorescence assay relative to control. Type of data set: cell-based. The following applies: U-937. A digest of the protocol:
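U-937 cells, 50,000/well in phenol red-free RPMI-1640 with 10% FBS, preincubated 15 h at 37°C. Compound added from a 3x solution in media and tested in six wells. Lysis/caspase buffer contains 20 µM Ac-DEVD-AFC. […] 16 h slopes normalized to 0 h (0%) and staurosporine 16 h (100%).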

A short description of data set [2]: Metal chelating activity of the compound assessed as zinc complex formation after 5 mins by EGTA fluorescence titration Assay. Type of data set: physicochemical.
The nature of data set [3]: Cytotoxicity against dog OSW cells assessed as cell death after 72 hrs by sulforhodamine B assay. It counts as functional, cell-based. The following applies: Canis lupus familiaris.
The test system of a further data set is Liver microsome. The data set can be described thus: Drug metabolism in rat liver microsomes assessed as formation of N-dealkylated, dihydroxylated and multiple monooxygenated products at 10 uM after 3 hrs by LC/MS analysis. It counts as ADME. A general note: Microsomes from liver hold many membrane-bound enzymes, among them those of drug oxidation.
Data set [4] can be described thus: AUC in C57/BL6 mouse at 25 mg/kg, po by LC/MS/MS analysis. Type of data set: ADME, organism-based. Further details: dose 25 mg/kg, route oral; call rule not given here. The following applies: plasma.
In a further data set the test system is Serum. The data set can be described thus: Drug uptake in C57/BL6 mouse serum at 25 mg/kg, iv measured after 5 to 6 hrs by LC/MS/MS analysis. Type of data set: ADME, organism-based. Further details: dose 25 mg/kg, route intravenous. The following applies: in vivo. In short, it runs like this: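 Mouse PK: C57/BL6 mice, n = 2 per cohort per time point, 25 mg/kg given by tail vein injection or oral gavage; formulated at 5 mg/mL in 200 mg/mL HPβCD, pH 5.5. Mice sacrificed at set times, blood collected, EDTA plasma frozen at -80°C. Levels measured by LC/MS/MS (Polar-RP column, formic acid/methanol gradient, negative ESI) against an internal standard.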

In data set [5] the test system is U-937. The data set is described as follows: Induction of apoptosis in human U937 cells assessed as necrotic cells at 50 uM after 12 hrs by annexin V-FITC/propidium iodide staining-based flow cytometric analysis relative to control. It counts as functional. On the technique in general: In flow cytometry, cells or beads pass a laser one at a time.
In a further data set the test system is EL4. The data set can be described thus: Cytotoxicity against mouse EL4 cells assessed as cell death after 72 hrs by sulforhodamine B assay. It counts as functional, cell-based. To be noted: EL4, 72 h. In short, it runs like this:
(§1)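 Jurkat plated at 25,000 cells/well; GL-1 and EL4 at 15,000 cells/well. Nine half-log doses, 0.01–100 µM, in triplicate. SRB staining after TCA fixation, absorbance 510 nm. Percent death normalized to a positive death control (100%) and DMSO (0%). Logistic fit gives IC50, mean of three experiments ± s.e.m.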
For orientation: The SRB assay estimates cell density from bound dye.

Data set [6] in a line: Cytotoxicity against dog GL1 cells assessed as cell death after 72 hrs by sulforhodamine B assay. It counts as functional, cell-based. The following applies: Canis lupus familiaris. A digest of the protocol:
as §1

The subject of a further data set is Jurkat. The data set can be described thus: Cytotoxicity against human Jurkat cells assessed as cell death after 72 hrs by sulforhodamine B assay. It counts as functional, cell-based. A digest of the protocol:
as §1

Data set [7] in a line: Elimination half life in dog at 1 mg/kg, iv. It counts as ADME, organism-based, Canis lupus familiaris. The arrangement: dose 1 mg/kg, route intravenous. To be noted: in vivo, read-out: beta t1/2 (converted).
In data set [8] the test system is Mus musculus. The data set can be described thus: Elimination half life in C57/BL6 mouse at 25 mg/kg, iv and po by LC/MS/MS analysis. Further details: dose 25 mg/kg, route oral. It counts as ADME, organism-based. To be noted: in vivo.
Data set [9] can be described thus: AUC in C57/BL6 mouse at 25 mg/kg, iv by LC/MS/MS analysis. Type of data set: ADME, organism-based. Further details: dose 25 mg/kg, route intravenous. To be noted: plasma.
In data set [10] the test system is Mus musculus. The data set can be described thus: Toxicity in C57BL/6 mouse at 200 mg/kg, ip measured over 24 hrs. It counts as organism-based. The arrangement: dose 200 mg/kg, route intraperitoneal. To be noted: in vivo. In short, it runs like this: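 Tolerability: C57BL/6 mice aged 8-10 weeks, n = 3 per cohort, given a single 200 mg/kg i.p. dose formulated at 5 mg/mL in 200 mg/mL HPβCD, pH 5.5. Signs classed as excitatory or depressive and graded mild to severe.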

Data set [11] relates to U-937. The data set can be described thus: Induction of apoptosis in human U937 cells assessed as early apoptotic cells at 50 uM after 12 hrs by annexin V-FITC/propidium iodide staining-based flow cytometric analysis (reference value: 2%). Type of data set: functional.
Data set [12] relates to U-937. The data set is described as follows: Induction of apoptosis in human U937 cells assessed as late apoptotic cells at 50 uM after 12 hrs by annexin V-FITC/propidium iodide staining-based flow cytometric analysis (reference value: 2%). Type of data set: functional.
Data set [13] in a line: Oral bioavailability in C57/BL6 mouse at 25 mg/kg by LC/MS/MS analysis. To be noted: in vivo. Type of data set: ADME, organism-based.
Data set [14] in a line: Metabolic stability in rat liver microsomes at 10 uM after 3 hrs by LC/MS analysis. It counts as ADME. To be noted: read-out: Stability.
The subject of data set [15] is U-937. The data set is described as follows: Induction of apoptosis in human U937 cells assessed as viable cells at 50 uM after 12 hrs by annexin V-FITC/propidium iodide staining-based flow cytometric analysis (reference value: 96%). It counts as functional. The following applies: U-937, 12 h, read-out: Activity.
Data set [16] in a line: Cytotoxicity against human U937 cells assessed as cell death after 72 hrs by sulforhodamine B assay. The following applies: U-937, 72 h.
Data set [17] concerns the target T1, Caspase-3/Caspase-7 (Homo sapiens). The data set is described as follows: Activation of Caspase 3/7 in human U937 cells assessed as cleavage of Ac-DEVD-AFC at 30 uM after 16 hrs by fluorescence assay relative to control. It counts as cell-based. To be noted: U-937.

As a reminder, the Kd is the free concentration of one partner at which half of the binding sites on the other are occupied at equilibrium, for simple one-to-one binding. Usually IC50 stands for the concentration needed to halve the response being measured. By AUC is commonly meant the area under the concentration-time curve, a measure of exposure. Broadly, the bioavailability is the share of a dose that reaches the circulation, judged against a reference dose that is usually intravenous. Low values mean little systemic uptake, high ones much systemic uptake.

T1 sequence (P42574 whole entry, looked up): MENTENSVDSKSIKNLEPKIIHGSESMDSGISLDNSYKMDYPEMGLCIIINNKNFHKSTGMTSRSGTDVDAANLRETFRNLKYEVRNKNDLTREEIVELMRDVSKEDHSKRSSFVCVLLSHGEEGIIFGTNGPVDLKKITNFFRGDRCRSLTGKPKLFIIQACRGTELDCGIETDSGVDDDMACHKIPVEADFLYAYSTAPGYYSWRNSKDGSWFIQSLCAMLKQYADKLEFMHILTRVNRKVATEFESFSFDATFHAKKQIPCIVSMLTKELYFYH
T1 sequence (P55210 whole entry, looked up): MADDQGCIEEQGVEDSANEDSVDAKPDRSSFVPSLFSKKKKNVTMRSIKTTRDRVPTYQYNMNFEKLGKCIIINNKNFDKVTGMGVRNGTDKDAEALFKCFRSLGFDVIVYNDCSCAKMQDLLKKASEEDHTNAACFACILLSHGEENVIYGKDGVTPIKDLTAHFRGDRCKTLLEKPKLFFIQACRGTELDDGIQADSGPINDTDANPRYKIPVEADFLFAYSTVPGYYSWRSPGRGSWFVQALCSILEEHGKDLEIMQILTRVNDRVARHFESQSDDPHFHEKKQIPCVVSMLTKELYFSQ

With `CN[C@@H]1C[C@H]2O[C@@](C)([C@@H]1OC)n1c3ccccc3c3c4c(c5c6ccccc6n2c5c31)C(=O)NC4`, the Activity in [1] is 100%.
As to `C=CCc1cccc(/C=N/NC(=O)CN2CCN(Cc3ccccc3)CC2)c1O` [PAC-1], in data set [2], the Kd turned out to be 1.28 nM. In addition, the IC50 was 10 µM in [3]; 6.5 µM in the data set on EL4; 3000 nM in data set [6]; 4.4 µM in the data set on Jurkat; 10.2 µM in data set [16]. In addition, the Drug metabolism entry with Liver microsome is listed as “metabolite_detected”. The AUC in data set [4] is 527 ng·h/mL; in [9], 3510 ng·h/mL. Also, the Drug uptake result in the data set on Serum is listed as “Not Active”. In addition, the Activity in the data set on U-937 [5] is 5%; in the data set with Mus musculus [10], “Toxic”; in the data set on U-937 [11] it was 22%; in the data set with U-937 [12] it was 19%; in [17], 87%. Besides, in data set [7], the half-life was 126 min. The “beta t1/2” value in the data set with Mus musculus [8] is reported as 24.6 min. In data set [13], this compound registered a bioavailability of 15.1%. Besides, the remaining at 3 h, 10 µM in data set [14] stood at 38%. Besides, the viability at 50 µM in the data set with U-937 [15] was 54%.
